Measurements from different studies.
Each line is one published result; the experiments were not run side by side.
Read-out: microbial growth

Structure (SMILES) | organism | method | strain | time | setting | MIC
CCc1cc(Nc2cc(=O)n(CCCCO)c(=O)[nH]2)ccc1C | Bifidobacterium | agar dilution | – | 48 h | – | > 32 µg/mL
O=C1NC(=S)N/C1=C\c1c2ccccc2c(-c2ccc(N(c3ccccc3)c3ccccc3)cc2)c2ccccc12 | Streptococcus pyogenes | broth dilution | ATCC19615 | – | – | > 1000 µg/mL
O=c1[nH]c(NCc2ccc(Cl)c(Cl)c2)nc2ncn(CCN3CCOCC3)c12 | Bifidobacterium | agar dilution | – | 48 h | – | > 32 µg/mL
CN[C@H](CC(C)C)C(=O)N[C@H]1C(=O)N[C@@H](CC(N)=O)C(=O)N[C@H]2C(=O)N[C@H]3C(=O)N[C@H](C(=O)N[C@H](C(=O)O)c4cc(O)cc(O)c4-c4cc3ccc4O)[C@H](O)c3ccc(c(Cl)c3)Oc3cc2cc(c3O[C@@H]2O[C@H](CO)[C@@H](O)[C@H](O)[C@H]2O[C@H]2C[C@](C)(N)[C@H](O)[C@H](C)O2)Oc2ccc(cc2Cl)[C@H]1O | Streptococcus mutans | broth dilution | ATCC25175 | – | – | 0.98 µg/mL
CCCCCCC/C=C/C(=O)N1C(=O)/C(=C(\O)C2CCNCC2)C(=O)C1CC(C)C (stereo not drawn) | Stenotrophomonas maltophilia | – | ATCC13637 | – | – | 25 µg/mL
O=C(O)c1cn(C2CC2)c2cc(N3CCNCC3)c(F)cc2c1=O | Klebsiella aerogenes | – | DSM30053 | – | – | 0.125 µg/mL
O=C1NC(=S)S/C1=C\c1ccc(-c2ccc(N(c3ccccc3)c3ccccc3)cc2)cc1 | Streptococcus pyogenes | broth dilution | ATCC19615 | – | – | 1000 µg/mL
CCCCCCC/C=C/C(=O)N1C(=O)/C(=C(/C)O)C(=O)C1CCCCN (stereo not drawn) | Stenotrophomonas maltophilia | – | ATCC13637 | – | – | > 200 µg/mL
O=C(Nc1ccc2c(c1)OC(F)(F)O2)Nc1ccc(Cl)c(C(F)(F)F)c1 | Klebsiella aerogenes | – | DSM30053 | – | – | > 100 µM
CCCCCCC/C=C/C(=O)N1C(=O)/C(=C(\O)c2ccc(O)cc2)C(=O)C1CC(C)C (stereo not drawn) | Stenotrophomonas maltophilia | – | ATCC13637 | – | – | 200 µg/mL
CC(C)Oc1c(NC(=O)c2ccc(NC(=O)[C@H](CC(N)=O)NC(=O)c3ccc(NC(=O)c4ccc(C#N)s4)cc3)cc2)ccc(C(=O)Nc2ccc(C(=O)O)cc2)c1O | Klebsiella aerogenes | – | DSM30053 | – | – | 0.25 µg/mL
CCCCCCC/C=C/C(=O)N1CC(=O)/C(=C(\C)O)C1=O | Stenotrophomonas maltophilia | – | ATCC13637 | – | – | 100 µg/mL
O=C1NC(=S)S/C1=C\c1ccc(-c2ccc(N(c3ccccc3)c3ccccc3)cc2)c2ccccc12 | Streptococcus pyogenes | broth dilution | ATCC19615 | – | – | 1000 µg/mL
CCCCCCC/C=C/C(=O)N1C(=O)/C(=C(/C)O)C(=O)C1CCC(=O)O (stereo not drawn) | Stenotrophomonas maltophilia | – | ATCC13637 | – | – | 200 µg/mL
C[C@@H](O)[C@H]1C(=O)N2C(C(=O)O)=C(S[C@@H]3CN[C@H](C(=O)N(C)C)C3)[C@H](C)[C@H]12 | Stenotrophomonas maltophilia | broth dilution | – | – | clinical isolate | > 64 µg/mL
